{"data": "Experimental data of several laboratories", "read-out": "cell growth or viability", "note": "Compare with care: the assays were run in different laboratories."}
{"SMILES": "c1cncc(-c2nc3ccccc3[nH]2)c1", "cell line": "MDA-MB-231", "assay": "MTT", "setting": "48 h", "measurement": "IC50", "result": "> 100 µM"}
{"SMILES": "CNC(=O)c1ccc(N2C(=S)N(c3ccc(C#N)c(C(F)(F)F)c3)C(=O)C2(C)C)cc1F", "cell line": "CWR22Rv1", "assay": "MTT", "measurement": "GI50", "result": "15.1 µM"}
{"SMILES": "COc1ccc(CN2CCc3cc(OS(N)(=O)=O)c(OC)cc3C2)cc1OC", "cell line": "MDA-MB-231", "assay": "WST-1", "setting": "96 h", "measurement": "GI50", "result": "3.15 µM"}
{"SMILES": "COc1cc(C)cc2oc(-c3ccc(N(C)C)cc3)cc(=O)c12", "cell line": "HS27", "assay": "MTT", "setting": "24 h", "measurement": "IC50", "result": "141 µM"}
{"SMILES": "COc1cc2c(cc1O)CCN(Cc1cccc(OC(F)(F)F)c1)C2", "cell line": "MDA-MB-231", "assay": "WST-1", "setting": "96 h", "measurement": "GI50", "result": "> 100 µM"}
{"SMILES": "Cc1ccc2nc(-c3ccc([N+](=O)[O-])cc3)n(Cc3ccccc3Cl)c2c1", "cell line": "MDA-MB-231", "assay": "MTT", "measurement": "IC50", "result": "28.5 µM"}
{"SMILES": "COc1cc2c(cc1O)CCN(Cc1cc(OC)c(OC)c(OC)c1)C2", "cell line": "MDA-MB-231", "assay": "WST-1", "setting": "96 h", "measurement": "GI50", "result": "0.62 µM"}
{"SMILES": "COc1cc(OC)c2c(=O)cc(-c3ccc(Br)cc3)oc2c1-c1c(OC)cc(OC)c2c(=O)cc(-c3ccc(Br)cc3)oc12", "cell line": "HS27", "assay": "MTT", "setting": "24 h", "measurement": "IC50", "result": "> 200 µM"}
{"SMILES": "N#CC(C(=O)Nc1cccc(C(F)(F)F)c1)=C1Sc2nc3ccc(S(=O)(=O)N4CCCC4)cc3nc2S1", "cell line": "MDA-MB-231", "assay": "MTT", "setting": "25 µM, 24 h", "measurement": "viability", "result": "26.5%"}
{"SMILES": "Oc1cccc(-c2nc3ccccc3[nH]2)c1", "cell line": "MDA-MB-231", "assay": "MTT", "setting": "48 h", "measurement": "IC50", "result": "> 100 µM"}
{"SMILES": "COc1cccc2c1C(=O)c1c(O)c3c(c(O)c1C2=O)C[C@@](O)(C(=O)CO)C[C@@H]3O[C@H]1C[C@H](N)[C@H](O)[C@H](C)O1", "cell line": "MDA-MB-231", "assay": "MTT", "setting": "25 µM, 24 h", "measurement": "viability", "result": "16.2%"}
{"SMILES": "C=CCn1c(-c2ccc(Cl)cc2)nc2ccc(C)cc21", "cell line": "MDA-MB-231", "assay": "MTT", "measurement": "IC50", "result": "30.1 µM"}
{"SMILES": "COC(=O)CN=c1scc(-c2ccccc2)n1-c1ccccc1[N+](=O)[O-]", "cell line": "SiHa", "assay": "MTT", "measurement": "IC50", "result": "6.78 µM"}
{"SMILES": "COc1cccc(-c2nc3ccccc3[nH]2)c1", "cell line": "MDA-MB-231", "assay": "MTT", "setting": "48 h", "measurement": "IC50", "result": "25.5 µM"}
{"SMILES": "CCOC(=O)C(C(C)=O)=C1Sc2nc3ccc(S(=O)(=O)N4CCCC4)cc3nc2S1", "cell line": "MDA-MB-231", "assay": "MTT", "setting": "3.125 µM, 24 h", "measurement": "viability", "result": "49.2%"}
{"SMILES": "COc1cc2c(cc1O)CCN(Cc1ccc(OC)c(OC)c1OC)C2", "cell line": "MDA-MB-231", "assay": "WST-1", "setting": "96 h", "measurement": "GI50", "result": "> 100 µM"}
{"SMILES": "COc1cc(OC)c2c(=O)cc(-c3ccccc3)oc2c1", "cell line": "HS27", "assay": "MTT", "setting": "24 h", "measurement": "IC50", "result": "> 200 µM"}
{"SMILES": "Cc1ccc2nc(-c3ccc(Cl)cc3Cl)[nH]c2c1", "cell line": "MDA-MB-231", "assay": "MTT", "setting": "48 h", "measurement": "IC50", "result": "27.5 µM"}
{"SMILES": "COc1cc(OC)c2c(=O)cc(-c3ccc(Br)cc3)oc2c1", "cell line": "HS27", "assay": "MTT", "setting": "24 h", "measurement": "IC50", "result": "> 200 µM"}
{"SMILES": "CCc1cccc(CN2CCc3cc(O)c(OC)cc3C2)c1", "cell line": "MDA-MB-231", "assay": "WST-1", "setting": "96 h", "measurement": "GI50", "result": "> 100 µM"}
